# Compounds with a hit are over-represented: about 3.7% of the library has one in this group of screens.
# KCNQ1 block = human KCNQ1 channel inhibition; CHO-K1 KCNQ1, FluxOR thallium flux fluorescence; hits give high values; B-score at 10 µM; 310,000 tested, 1.3% active;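 active = compounds whose thallium flux B-score, printed positive for inhibition, exceeds three library SD while starting fluorescence stays within three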;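 also: channel opened by potassium depolarization with thallium stimulus after 20 min compound exposure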
# Kir21 inh = inhibitors of mouse Kir2.1 inward-rectifier potassium channel. HEK293-Kir2.1, FluxOR thallium flux fluorescence; hits give low values. B-score at 10 µM. 310,000 tested, 0.85% active. AID 1672;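 active = fluorescence ratio B-score at or below minus 3 SD of library scores, with starting-brightness B-score within 2 SD, cut at about -4.2 in these data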;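 also: channel flux triggered by added potassium and thallium sulfate stimulus; B-score of peak minus minimum fluorescence over baseline after thallium stimulus; more negative B-score means stronger Kir2.1 block with less thallium influx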
# Target sequence (P35561 whole entry, looked up): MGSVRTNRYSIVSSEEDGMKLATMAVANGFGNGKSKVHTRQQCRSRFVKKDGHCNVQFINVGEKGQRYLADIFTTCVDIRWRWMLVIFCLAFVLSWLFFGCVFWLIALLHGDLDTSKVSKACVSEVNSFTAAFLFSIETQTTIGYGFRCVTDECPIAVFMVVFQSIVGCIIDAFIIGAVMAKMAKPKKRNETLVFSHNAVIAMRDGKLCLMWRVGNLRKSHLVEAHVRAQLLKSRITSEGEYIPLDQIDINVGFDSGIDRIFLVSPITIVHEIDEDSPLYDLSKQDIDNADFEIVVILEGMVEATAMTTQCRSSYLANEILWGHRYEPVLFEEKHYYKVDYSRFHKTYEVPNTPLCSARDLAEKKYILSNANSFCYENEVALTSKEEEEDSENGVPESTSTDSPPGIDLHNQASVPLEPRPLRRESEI
# KCNK9 block = inhibitors of human KCNK9 two-pore domain potassium channel. HEK293 KCNK9, FluxOR thallium flux fluorescence; hits give low values. 310,000 tested, 1.2% active. Q9NPC2. B-score at 10 µM;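 active = ratio B-score over 3 SD below the library mean, with starting fluorescence within 5 SD of its mean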;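 also: negative B-score means less thallium flux so channel inhibition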
# KCNK3 block = human KCNK3 channel inhibition, primary screen; O14649; CHO-KCNK3 thallium flux, FluxOR fluorescence; hits give low values; 340,000 tested, 0.84% active; AID 602410; B-score at 10 µM;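 active = B-score under library mean minus 4 SD, starting fluorescence ratio at most library mean plus 5 SD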;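 also: more negative B-score means stronger inhibition of thallium flux through KCNK3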
# hERG protect = shields human hERG channel from block by proarrhythmic agents; activation (rescue from dofetilide block), less the hit threshold, % at 10 µM; CHO-hERG, FluxOR thallium flux, dofetilide IC70 present; 310,000 tested, 0.51% active; Q12809; AID 1511;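 active = activation above the mean of controls blocked by dofetilide plus 5 SD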;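 also: thallium influx through hERG after potassium depolarization seen as dye fluorescence rise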
# KCNQ1 pot = human KCNQ1 channel potentiation or activation | CHO-K1 KCNQ1, thallium flux FluxOR fluorescence; hits give high values | B-score at 10 µM | AID 2648 | 310,000 tested, 0.35% active;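 active = fluorescence ratio B-score, a plate-corrected score, at least three library SD, with initial intensity B-score within 5 SD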
#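 assay system = CHO-K1 cells stably expressing KCNQ1 | medium = assay buffer, equal DMSO in all wells | timing = 37 °C overnight plating, 90-min dark dye load, 20-min compound pretreatment | measured by = kinetic FluxOR thallium fluorescence, 10-s 1-Hz baseline, 110-s post-stimulus read | measure = fluorescence change relative to baseline, converted to B score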
# KCNQ1 block val = confirmation of human KCNQ1 potassium channel inhibitors | 1,600 tested, 93% active | inhibition, % at 10 µM | shares compounds with KCNQ1 block | KCNQ1 cell line, FluxOR thallium flux fluorescence;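 active = primary screen active, with duplicate mean exceeding buffer control mean plus 3 SD of buffer wells, cut at about 28% in these data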;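 also: 0% = buffer control ratio and 100% = XE991 inhibitor control ratio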
# CHO Tl flux = activity in parental CHO cells lacking KCNQ1. shares compounds with KCNQ1 block. parental CHO-K1, FluxOR thallium flux fluorescence ratio; hits give low values; zero means no signal rise above baseline. fluorescence ratio (Tl flux) at 10 µM. 1,600 tested, 21% active. AID 588366;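 active = mean of duplicate thallium-flux fluorescence ratios in parental host cells more than 5 SD below the buffer control mean, cut at about 0.38 in these data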;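 also: ratio is peak minus minimum fluorescence divided by baseline fluorescence; actives read low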
# KCNQ1 ephys val = confirmation of human KCNQ1 potassium channel inhibitors by electrophysiology | AID 624120 | 490 tested, 20% active | KCNQ1-CHO cells, automated patch clamp current | shares compounds with KCNQ1 block | calls only at 10 µM;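 active = KCNQ1 current drop exceeding 3 SD of negative control wells, seen in both duplicate runs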;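 also: steady state current during a 2 s step from -80 to +40 mV; negative values mean current inhibition and positive values mean potentiation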
# KCNQ2 inh = rat KCNQ2 inhibition in KCNQ1 inhibitor specificity screen. shares compounds with KCNQ1 block. AID 651746. KCNQ2 cells, FluxOR thallium flux fluorescence. 1,600 tested, 71% active. inhibition, % at 10 µM;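 active = mean percent inhibition of the KCNQ2 thallium signal more than 5 SD above the buffer-only control wells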;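 also: KCNQ2 expressed in CHO cells; 0% = buffer control wells and 100% = XE-991 inhibitor control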
# KCNQ1-KCNE1 inh = human KCNQ1/KCNE1 inhibition in KCNQ1 specificity screen; shares compounds with KCNQ1 block; 1,600 tested, 77% active; KCNQ1/KCNE1 cells, FluxOR thallium flux fluorescence; inhibition, % at 10 µM;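 active = mean percent inhibition of duplicate wells above the buffer-only control mean plus 3 SD of those controls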;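 also: 0% = buffer only wells and 100% = XE-991 inhibitor control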
# Starred values were filed as active, the others as inactive; i = inactive; nt = not tested or not shown; + = active, no number.
SMILES,KCNQ1 block,Kir21 inh,KCNK9 block,KCNK3 block,hERG protect,KCNQ1 pot,KCNQ1 block val,CHO Tl flux,KCNQ2 inh,KCNQ1-KCNE1 inh,others
CCOC(=O)C1CCN(C(=O)c2ccc(S(=O)(=O)Nc3ccccc3OC)cc2)CC1,nt,nt,nt,i,nt,nt,nt,nt,nt,nt,
Cc1ccc(C)c(S(=O)(=O)N2CCN(C(=O)c3cc(-c4cccs4)nn3-c3ccccc3)CC2)c1,9*,-0.02,i,i,-15,i,0,0.45,79%*,46%*,
Cc1ccc(/C=C2\C(=O)ON=C2c2ccccc2)o1,i,-0.51,i,i,-4,i,nt,nt,nt,nt,
CCOC(=O)Cn1nc(NC(=O)c2ccc3c(c2)OCO3)cc1C,i,-0.88,i,i,-10,i,nt,nt,nt,nt,
Cc1ccc(S(=O)(=O)N2CCCCC2CCNC(=O)C(=O)NCc2ccccc2)cc1 (stereo unspecified),i,2.1,i,i,-1,i,nt,nt,nt,nt,
Cc1ccc(C(c2cc(Br)ccc2O)N2CCSCC2)cc1 (stereo unspecified),7*,-1.2,i,i,-7,i,122*,0.42,107%*,136%*,
Cc1nn2c(NCCN3CCOCC3)c3c(nc2c1-c1ccccc1)CCCC3,7*,-1.3,i,i,-20,i,58*,0.47,82%*,73%*,
CCOC(=O)c1cc(C(C)(C)C)oc1CNC(=O)c1c(C)oc2c1CCCC2,10*,-0.02,i,i,-23,i,141*,0.38,120%*,142%*,KCNQ1 ephys val=i
O=C(CS(=O)(=O)c1ccccc1)Nc1ccc(Cl)cn1,i,-0.85,i,i,-5,i,nt,nt,nt,nt,
c1ccc(Nc2c(-c3ccco3)nc3ccccn23)cc1,i,1.6,i,i,-7,i,nt,nt,nt,nt,
COc1cccc(N(CC(=O)NC2CC3CCC2C3)S(=O)(=O)c2ccccc2)c1 (stereo unspecified),i,-0.11,i,i,-8,i,nt,nt,nt,nt,
COc1ccc(-c2nc(-c3ccc(NC(=O)c4ccncc4)cc3)no2)cc1OC,12*,-1.6,i,i,-10,i,0,0.48,71%*,i,
COC(=O)CC1C(=O)NCCN1C(=S)Nc1ccccc1Cl (stereo unspecified),i,0.66,i,i,-8,i,nt,nt,nt,nt,
O=C(/C=C/c1ccncc1)c1cc(Cl)ccc1O,i,0.27,i,i,-10,i,nt,nt,nt,nt,
O=C(Nc1ccccc1N1CCCCC1)C1CCN(S(=O)(=O)c2ccccc2C(F)(F)F)CC1,11*,0.25,i,i,-13,i,64*,0.42,101%*,82%*,
O=C(c1cc(-c2ccco2)on1)N1CCN(C(c2ccccc2)c2ccccc2)CC1,8*,-1.1,i,i,-9,i,124*,0.43,96%*,142%*,
COc1ccc(N(CC(=O)Nc2ccccc2OC)S(=O)(=O)c2ccccc2)cc1Cl,7*,0.18,i,i,-4,i,74*,0.39,92%*,102%*,
C=CCN(CC=C)C(=S)NC(=O)/C=C/c1ccccc1,i,-0.87,i,i,-2,i,nt,nt,nt,nt,
O=C(Nc1cccc(Cl)c1)Nc1ccnc(-c2cccnc2)n1,6*,-2.8,i,i,-9,i,74*,0.52,i,i,
CC(=O)Nc1nc2n(n1)C(c1ccccc1)C=C(c1ccccc1)N2 (stereo unspecified),i,-0.16,i,i,-1,i,nt,nt,nt,nt,
Fc1ccc2[nH]c3c(NCc4ccccc4)ncnc3c2c1,7*,-2.5,i,i,-24,i,150*,0.4,73%*,76%*,KCNQ1 ephys val=i
CCCCSc1nnc(-c2ccc(C)cc2)c2ccccc12,11*,-2.5,-7.1*,i,-22,i,154*,0.43,103%*,175%*,KCNQ1 ephys val=i
COc1ccc(N/C=C2\CCc3ccccc3C2=O)cc1,6*,-1.9,i,i,-20,i,50*,0.69,112%*,114%*,
C/C(N)=C(/C#N)C(=O)COC(=O)Cc1coc2ccc3ccccc3c12,i,-1.7,i,i,-4,i,nt,nt,nt,nt,
COc1cccc(-c2ccc(NC(=O)C3CCCN(Cc4cnc(C)n4C)C3)cc2)c1 (stereo unspecified),i,-0.29,i,i,-20,i,nt,nt,nt,nt,
SMILES,KCNQ1 block,Kir21 inh,KCNK9 block,KCNK3 block,hERG protect,KCNQ1 pot,KCNQ1 block val,CHO Tl flux,KCNQ2 inh,KCNQ1-KCNE1 inh,others
c1ccc2c(c1)OCC(CNc1ncnc3sccc13)O2 (stereo unspecified),12*,-0.92,i,i,-18,i,106*,0.42,97%*,104%*,
O=C(NC(=S)N1CCCC1)c1ccccc1,i,0.05,i,i,-5,i,nt,nt,nt,nt,
COc1cc(OC)cc(C(=O)Nc2ccc(-c3nc4ccccc4o3)cc2)c1,10*,0.03,i,i,-7,i,130*,0.4,89%*,69%*,KCNQ1 ephys val=i
CCOc1cccc(C(=O)Nc2ccccc2OC(F)F)c1,i,-2.2,i,i,-5,i,nt,nt,nt,nt,
CC(NC(=O)c1cc(S(=O)(=O)N2CCOCC2)cn1C)c1ccccc1 (stereo unspecified),i,-0.07,i,i,-12,i,nt,nt,nt,nt,
O=C(O)CCCCCN1C(=O)/C(=C/c2cn(-c3ccccc3)nc2-c2cccs2)SC1=S,nt,nt,nt,i,nt,nt,nt,nt,nt,nt,
O=C1c2cccc3c(O)ccc(c23)C(=O)N1Cc1ccco1,22*,-16,i,i,-56,i,+,0.011*,i,i,
COc1ccc(N2C(=O)CSC2c2cccc(F)c2)cc1 (stereo unspecified),i,1.2,i,i,-4,i,nt,nt,nt,nt,
CCOC(=O)c1c(-c2ccccc2)oc2ccc(OCC)cc12,6*,0.49,i,i,-5,i,70*,0.46,96%*,62%*,
Cn1ccnc1SCC(=O)Nc1cc(F)ccc1F,i,-0.8,i,i,-4,i,nt,nt,nt,nt,
O=C1C=C(NC(=O)Nc2ccc(Cl)c(Cl)c2)CCC1,13*,1,i,i,-18,i,39*,0.51,i,i,

# Screening results from PubChem.
